Assays:
MRC5 [1] = test: Cytotoxicity on MRC-5 cells at 6.25 uM; assay type: functional; conditions: Homo sapiens
Procedure, shortened: (§1)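 MRC-5 human diploid embryonic lung cells seeded at 5 000/well, washed after 24 h, then given 2-fold drug dilutions (25, 12.5, 6.25, 3.13 µM) in RPMI + 5% FCS, final DMSO below 0.5%. Incubated 7 days at 37 °C, 5% CO2. MTT colorimetric read-out, scored as % reduction of absorbance at 540 nm versus untreated controls.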

Trypanosoma brucei [2] = test: Percentage of activity against Trypanosoma brucei at 1.56 uM; assay type: functional
Procedure, shortened: (§2)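 Bloodstream-form T. brucei in HMI-9 medium, 10 000 parasites/well, exposed to 12.5, 6.25, 3.13 and 1.56 µM drug for 4 days. Read-out is % inhibition of parasite multiplication. Macrophage toxicity judged on mouse primary peritoneal macrophages.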

Trypanosoma cruzi [3] = test: Percentage of activity against Trypanosoma cruzi at 12.5 uM; assay type: functional
Procedure, shortened: (§3)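 Mouse peritoneal macrophages, 30 000/well, infected after 24 h with about 100 000 T. cruzi trypomastigotes per well plus 2-fold drug dilutions (12.5–1.56 µM). Incubated 4 days at 37 °C, 5% CO2. Methanol-fixed, Giemsa-stained and scored microscopically as % reduction of total parasite load (free trypomastigotes plus intracellular amastigotes) versus untreated controls.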

Leishmania infantum [4] = test: In Vitro evaluation for the percentage of activity towards Leishmania infantum at 12.5 uM Concentration; assay type: functional
Procedure, shortened: (§4)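 Starch-stimulated mouse peritoneal macrophages, 30 000/well, infected after 24 h with spleen-derived L. infantum amastigotes (10:1) together with 2-fold drug dilutions (12.5–1.56 µM). Incubated 7 days at 37 °C, 5% CO2. Wright-stained slides scored microscopically as % reduction of total parasite load or of infected macrophages. Uninfected treated cultures judged microscopically for macrophage toxicity.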

Trypanosoma brucei [5] = test: Percentage of activity against Trypanosoma brucei at 12.5 uM; assay type: functional; procedure, shortened: as §2
MRC5 [6] = test: Cytotoxicity on MRC-5 cells at 12.5 uM; assay type: functional; conditions: Homo sapiens; procedure, shortened: as §1
Trypanosoma cruzi [7] = test: Percentage of activity against Trypanosoma cruzi at 6.25 uM Concentration; assay type: functional; procedure, shortened: as §3
Plasmodium falciparum = test: In vitro sensitivity for Plasmodium falciparum FcB1R; assay type: functional, organism-based
Procedure, shortened: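 Asynchronous P. falciparum cultures in human erythrocytes (0.5% parasitemia, 1% haematocrit) exposed to serially diluted drug for 24 h at 37 °C. [3H]hypoxanthine (0.5 µCi/well) then added for a further 24 h. Uptake compared with drug-free controls on the same plate. IC50 taken from the concentration–response curve, averaged over independent experiments. DMSO ≤0.1%.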

Leishmania infantum [8] = test: Percentage of activity against Leishmania infantum 6.25 uM; assay type: functional; procedure, shortened: as §4
Trypanosoma cruzi [9] = test: Percentage of activity against Trypanosoma cruzi at 3.13 uM; assay type: functional; procedure, shortened: as §3
MRC5 [10] = test: Cytotoxicity on MRC-5 cells at 25 uM; assay type: functional; conditions: Homo sapiens; procedure, shortened: as §1
Trypanosoma brucei [11] = test: Percentage of activity against Trypanosoma brucei at 6.25 uM; assay type: functional; procedure, shortened: as §2
Trypanosoma cruzi [12] = test: Percentage of activity against Trypanosoma cruzi at 1.56 uM; assay type: functional; procedure, shortened: as §3
Leishmania infantum [13] = test: Percentage of activity against Leishmania infantum at 1.56 uM; assay type: functional; procedure, shortened: as §4
Trypanosoma brucei [14] = test: Percentage of activity against Trypanosoma brucei at 3.13 uM; assay type: functional; procedure, shortened: as §2
MRC5 [15] = test: Cytotoxicity on MRC-5 cells at 3.13 uM; assay type: functional; conditions: Homo sapiens; procedure, shortened: as §1
Leishmania infantum [16] = test: Percentage of activity against Leishmania infantum at 3.13 uM; assay type: functional; procedure, shortened: as §4
Trypanosoma cruzi [17] = test: In Vitro evaluation for the percentage of activity towards Trypanosoma cruzi at 6.25 uM Concentration; Toxic upon mouse primary peritoneal macrophages; assay type: functional, organism-based; procedure, shortened: as §3
Leishmania infantum [18] = test: Percentage of activity against Leishmania infantum at 6.25 uM; Toxic upon mouse primary peritoneal macrophages; assay type: functional, organism-based; procedure, shortened: as §4
Trypanosoma cruzi [19] = test: Percentage of activity against Trypanosoma cruzi at 12.5 uM; Toxic upon mouse primary peritoneal macrophages; assay type: functional, organism-based; procedure, shortened: as §3
Leishmania infantum [20] = test: Percentage of activity against Leishmania infantum at 12.5 uM Concentration; Toxic upon mouse primary peritoneal macrophages; assay type: functional, organism-based; procedure, shortened: as §4

Structure (SMILES)	IC50 (Plasmodium falciparum)	cytotoxicity at 6.25 µM (MRC5 [1])	Percent inhibition of parasite multiplication (Trypanosoma brucei [2])	T. cruzi parasite load reduction (Trypanosoma cruzi [3])	Percent inhibition of Leishmania infantum (Leishmania infantum [4])	Inhibition of parasite multiplication (Trypanosoma brucei [5])	cytotoxicity at 12.5 µM (MRC5 [6])	Reduction of T. cruzi parasite load (Trypanosoma cruzi [7])	Antileishmanial activity (% reduction of parasite load) (Leishmania infantum [8])	Reduction of T. cruzi parasite load (Trypanosoma cruzi [9])	cytotoxicity at 25 µM (MRC5 [10])	Inhibition of parasite multiplication (Trypanosoma brucei [11])	Parasite load reduction (Trypanosoma cruzi [12])	Antileishmanial activity (% reduction of parasite load) (Leishmania infantum [13])	Parasite growth inhibition (Trypanosoma brucei [14])	cytotoxicity at 3.13 µM (MRC5 [15])	Percent antileishmanial activity (reduction of parasite load) (Leishmania infantum [16])	Cytotoxicity (Leishmania infantum [18])	Cytotoxicity (Trypanosoma cruzi [19])	Cytotoxicity (Leishmania infantum [20])	further results
COc1ccc2nc3cc(Cl)ccc3c(NCCCN(CCCNc3c4ccc(Cl)cc4nc4ccc(OC)cc34)C(=O)C(CCCCN)NC(=O)OC(C)(C)C)c2c1 (configuration not stated)	> 500 nM	40%	100%	99%	40%	100%	100%	90%	0%	40%	100%	100%	0%	0%	100%	0%	0%				
COc1ccc2nc3cc(Cl)ccc3c(NCCCN(CCCNc3c4ccc(Cl)cc4nc4ccc(OC)cc34)C(=O)C(N)CN)c2c1 (configuration not stated)	> 500 nM	0%	99%				0%			40%	0%	100%	0%	0%	100%	0%	0%	Toxic	Toxic	Toxic	Cytotoxicity (Trypanosoma cruzi [17]): Toxic
COc1ccc2nc3cc(Cl)ccc3c(NCCCN(CCCNc3c4ccc(Cl)cc4nc4ccc(OC)cc34)C(=O)C(C)N)c2c1 (configuration not stated)	> 500 nM	40%	100%	0%	0%	100%	100%	0%	0%	0%	100%	100%	0%	0%	100%	20%	0%				
COc1ccc2nc3cc(Cl)ccc3c(NCCCN(CCCNc3c4ccc(Cl)cc4nc4ccc(OC)cc34)C(=O)CNC(=O)C(C)NC(=O)OC(C)(C)C)c2c1 (configuration not stated)	440 nM	41%	100%				71%	40%		0%	100%	100%	0%	0%	100%	31%	0%	Toxic	Toxic	Toxic	

Now those with a lower IC50 (Plasmodium falciparum), led by results:

IC50 (Plasmodium falciparum)	Structure (SMILES)	cytotoxicity at 6.25 µM (MRC5 [1])	Percent inhibition of parasite multiplication (Trypanosoma brucei [2])	T. cruzi parasite load reduction (Trypanosoma cruzi [3])	Percent inhibition of Leishmania infantum (Leishmania infantum [4])	Inhibition of parasite multiplication (Trypanosoma brucei [5])	cytotoxicity at 12.5 µM (MRC5 [6])	Reduction of T. cruzi parasite load (Trypanosoma cruzi [7])	Antileishmanial activity (% reduction of parasite load) (Leishmania infantum [8])	Reduction of T. cruzi parasite load (Trypanosoma cruzi [9])	cytotoxicity at 25 µM (MRC5 [10])	Inhibition of parasite multiplication (Trypanosoma brucei [11])	Parasite load reduction (Trypanosoma cruzi [12])	Antileishmanial activity (% reduction of parasite load) (Leishmania infantum [13])	Parasite growth inhibition (Trypanosoma brucei [14])	cytotoxicity at 3.13 µM (MRC5 [15])	Percent antileishmanial activity (reduction of parasite load) (Leishmania infantum [16])	Cytotoxicity (Leishmania infantum [18])	Cytotoxicity (Trypanosoma cruzi [19])	Cytotoxicity (Leishmania infantum [20])	further results
330 nM	COc1ccc2nc3cc(Cl)ccc3c(NCCCCN(CCCNc3c4ccc(Cl)cc4nc4ccc(OC)cc34)C(=O)C(C)NC(=O)OC(C)(C)C)c2c1 (configuration not stated)	0%	100%	90%	70%	100%	100%	70%	40%	20%	100%	100%	0%	0%	100%	0%	20%				
92 nM	COc1ccc2nc3cc(Cl)ccc3c(NCCCN(CCCNc3c4ccc(Cl)cc4nc4ccc(OC)cc34)C(=O)CNC(=O)OC(C)(C)C)c2c1	20%	100%	80%	80%	100%	100%	40%	60%	0%	100%	100%	0%	0%	100%	0%	40%				
307 nM	COc1ccc2nc3cc(Cl)ccc3c(NCCCN(CCCNc3c4ccc(Cl)cc4nc4ccc(OC)cc34)C(=O)C(CN)NC(=O)OC(C)(C)C)c2c1 (configuration not stated)	0%	99%				37%			40%	39%	100%	0%	0%	100%	0%	0%	Toxic	Toxic	Toxic	Cytotoxicity (Trypanosoma cruzi [17]): Toxic
16 nM	COc1ccc2nc3cc(Cl)ccc3c(NCCCCCCNc3c4ccc(Cl)cc4nc4ccc(OC)cc34)c2c1	80%	90%	70%	40%	100%	90%	40%	0%	0%	100%	100%	0%	0%	99%	20%	0%				
247 nM	COc1ccc2nc3cc(Cl)ccc3c(NCCCN(CCCNc3c4ccc(Cl)cc4nc4ccc(OC)cc34)C(=O)C(CO)NC(=O)OC(C)(C)C)c2c1 (configuration not stated)	0%	100%	80%	40%	100%	0%	20%	0%	0%	0%	100%	0%	0%	100%	0%	0%				
232 nM	COc1ccc2nc3cc(Cl)ccc3c(NCCCN(CCCNc3c4ccc(Cl)cc4nc4ccc(OC)cc34)C(=O)C(C)NC(=O)OCC3c4ccccc4-c4ccccc43)c2c1 (configuration not stated)	100%	100%			100%	100%			0%	100%	100%	0%	0%	100%	100%	40%	Toxic	Toxic	Toxic	Cytotoxicity (Trypanosoma cruzi [17]): Toxic
